# Compound activity (PubChem)
# T cruzi growth-1 = T. cruzi proliferation inhibition; T. cruzi beta-gal in NIH3T3, GalScreen luminescence, 90 h; inhibition, % at 8.34 µM; 77,000 tested, 5.9% active;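 active = mean inhibition above about 93%, with at least 55% of replicates each passing it, limit read from the data, passing the limit was not always enough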
# IDH1 R132H inh = IDH1 R132H (human) inhibition; IDH1 R132H reductase, diaphorase/resazurin fluorescence, 60 min; inhibition, % at 10 µM; 70,000 tested, 0.18% active; in the data active = inhibition above about 34%;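 note: 0% = DMSO and 100% = no enzyme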
# Target sequence (O75874 whole entry R132H): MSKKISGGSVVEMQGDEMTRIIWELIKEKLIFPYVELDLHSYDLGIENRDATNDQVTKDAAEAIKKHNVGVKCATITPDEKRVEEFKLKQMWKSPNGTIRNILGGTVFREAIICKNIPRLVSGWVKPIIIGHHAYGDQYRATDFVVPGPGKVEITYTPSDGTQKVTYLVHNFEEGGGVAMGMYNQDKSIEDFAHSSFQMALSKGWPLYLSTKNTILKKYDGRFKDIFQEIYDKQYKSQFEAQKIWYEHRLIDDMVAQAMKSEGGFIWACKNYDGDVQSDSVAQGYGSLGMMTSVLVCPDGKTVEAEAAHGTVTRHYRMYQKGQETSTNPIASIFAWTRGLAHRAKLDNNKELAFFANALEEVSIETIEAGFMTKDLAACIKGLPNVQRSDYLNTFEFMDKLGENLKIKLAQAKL
# KDM4C inh = blocks human GASC-1 (KDM4C) demethylase activity; Q9H3R0; GST-KDM4C 2-372, H3K9me3 peptide, LANCE TR-FRET; inhibition, % at 12.5 µM; 96,000 tested, 0.15% active; AID 720574;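 active = mean replicate inhibition above about 25%, with at least 55% of replicates also reaching it, limit read from the data, passing the limit was not always enough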
#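 Assay system: GST-GASC-1 enzyme fragment 2-372 | Amount: 10 nM enzyme | Medium: HEPES buffer, pH 7.5, plus ascorbate | Reagent: H3K9me3 peptide substrate, Fe(II), 2-oxoglutarate | Doses: Single-point compound screen | Incubation: 30 min demethylation and 1 h detection at room temperature | Measured by: LANCE TR-FRET, excitation 340 nm, emissions 618 and 671 nm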
# T cruzi growth-2 = Trypanosoma cruzi proliferation inhibition; AID 651739; shares compounds with T cruzi growth-1; inhibition, % at 8.35 µM; T. cruzi beta-gal in NIH3T3, GalScreen luminescence, 90 h; 5,600 tested, 72% active;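 active = mean replicate inhibition above about 95% and at least 55% of replicates individually reaching it, limit read from the data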
# T cruzi growth-3 = Trypanosoma cruzi proliferation inhibition; T. cruzi beta-gal in NIH3T3, GalScreen luminescence, 90 h; inhibition, % at 2.09 µM; 5,600 tested, 21% active; AID 651740; shares compounds with T cruzi growth-1;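 active = mean inhibition above about 95%, with at least 55% of replicates also reaching it, limit read from the data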;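 note: plate controls were neutral control median for no effect and positive control median for full effect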
# NIH3T3 tox = kills mouse NIH/3T3 fibroblasts | shares compounds with T cruzi growth-1 | NIH/3T3 viability, CellTiter-Glo ATP luminescence, 90 h | cytotoxicity (signal decrease), % at 8.35 µM | 5,600 tested, 14% active | AID 651742;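 active = mean signal decrease across replicates above about 35% based on untreated-well scatter, with enough replicates individually passing, limit read from the data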;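 note: 0% = median of neutral control wells and 100% = median of positive control wells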
# NIH3T3 tox 2 = NIH/3T3 (mouse) viability loss; shares compounds with T cruzi growth-1; NIH/3T3 viability, CellTiter-Glo ATP luminescence, 90 h; inhibition, % at 24.9 µM; 5,600 tested, 56% active;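 active = mean loss of cell viability signal at or above a set limit, and enough replicates individually reaching it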;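 note: 0% = median of neutral control wells and 100% = median of positive control wells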
# * hit, by the source's call; ? = inconclusive; . = no result shown. Only a selection was taken, and hits are over-represented in it overall.
SMILES,T cruzi growth-1,IDH1 R132H inh,KDM4C inh,T cruzi growth-2,T cruzi growth-3,NIH3T3 tox,NIH3T3 tox 2
O=C(NCCc1c[nH]c2ccccc12)NC1CCCCC1,.,0.3,.,.,.,.,.
COc1cccc(C#Cc2ccc([C@H]3[C@@H](C#N)N(C(=O)C4CCCC4)[C@@H]3CO)cc2)c1,.,.,-0.8,.,.,.,.
COc1ccc(Cl)cc1NC(=O)CSc1nnc(-c2ccccc2)n1-c1ccc(C)cc1,.,0.2,.,.,.,.,.
COc1ccc(NC(=O)Nc2ccc3c(c2)C(=O)N([C@H](C)CO)C[C@@H](C)[C@H](CN(C)Cc2ccccc2)OCCCC[C@H](C)O3)cc1,92.6,1.0,0.1,.,.,.,.
C[C@@H]1CN([C@@H](C)CO)S(=O)(=O)c2ccc(C#CCN(C)C)cc2O[C@H]1CN(C)CC1CCCC1,88.2,-1.8,-0.2,.,.,.,.
CO[C@H](CN(C)S(=O)(=O)c1ccc(C)cc1)[C@H](C)CN([C@H](C)CO)S(=O)(=O)c1cccc(Cl)c1,102.0*,-0.7,-2.6,102.8*,25.9,57.7*,83.6*
COc1ccccc1C#Cc1ccc([C@@H]2[C@H](CO)N3CCCCN(S(C)(=O)=O)C[C@@H]23)cc1,91.1,.,1.5,.,.,.,.
C[C@@H]1CCCCO[C@H](CN(C)C(=O)Nc2ccc(F)cc2)[C@H](C)CN([C@@H](C)CO)C(=O)c2cc(NC(=O)Cc3ccccc3)ccc2O1,103.4*,0.4,-2.3,103.8*,33.4,-17.6,-11.9
C[C@H](CO)N1C[C@H](C)[C@@H](CN(C)C(=O)Nc2ccc(C(F)(F)F)cc2)OCCCC[C@H](C)Oc2ccc(NC(=O)c3ccccc3)cc2C1=O,101.1*,.,-0.5,109.9*,113.3*,36.3*,52.4*
COc1ccc(N2C(=O)N(c3ccc(F)cc3)C(=O)C2CC(=O)Nc2ccc(F)cc2)cc1 (stereo not given),.,0.2,.,.,.,.,.
Cc1ccc(NC(=O)COc2ccccc2)c(NC(=O)C2CC2)c1,.,1.5,.,.,.,.,.
CN1C(=O)c2cc(NS(=O)(=O)c3ccc(Cl)cc3)ccc2OC[C@H]2O[C@@H](CC(=O)N3CCc4ccccc4C3)CC[C@@H]21,113.4*,.,0.4,103.8*,27.6,21.2,70.9*
O=C(Nc1ccc(S(=O)(=O)Nc2ccccn2)cc1)c1cccnc1,.,-0.2,.,.,.,.,.
COc1ccccc1NC(=O)N1CC[C@@H]2[C@H]1c1cc(-c3ccccc3)ccc1N(C)[C@@H]2CO,86.7,.,-2.1,.,.,.,.
C[C@@H]1CCCCO[C@H](CN(C)S(C)(=O)=O)[C@H](C)CN([C@@H](C)CO)C(=O)c2cc(N(C)C)ccc2O1,108.0*,-1.1,9.3,51.9,-12.7,-32.7,-31.4
COc1ccc(C#Cc2ccc3c(c2)O[C@@H](CN(C)C(=O)Nc2cccc(OC)c2)[C@@H](C)CN([C@H](C)CO)S3(=O)=O)cc1,53.0,.,-8.7,.,.,.,.
CCCNC(=O)N1[C@H](C#N)[C@H](c2ccc(C#Cc3ccc(F)cc3)cc2)[C@@H]1CO,?,.,-0.9,101.3*,112.5*,-23.6,-1.3
Cc1ccc(-c2ccc3c(c2)O[C@@H](CN(C)C(=O)NC(C)C)[C@H](C)CN([C@@H](C)CO)S3(=O)=O)cc1,35.0,7.9,-2.0,.,.,.,.
COc1cccc(NC(=O)N(C)C[C@H]2Oc3cc(/C=C/c4ccccc4)ccc3S(=O)(=O)N([C@H](C)CO)C[C@H]2C)c1,.,-4.4,0.5,.,.,.,.
Cc1ccc(-c2nc3ccccc3s2)cc1NC(=O)COc1ccccc1Cl,.,-0.1,.,.,.,.,.
N#C[C@H]1N[C@@H](CO)[C@@H]1c1ccc(C#Cc2ccccc2F)cc1,99.1*,.,-0.6,96.6*,91.1,0.2,105.7*
COc1ccc(S(=O)(=O)N2C[C@H](O)COC[C@@H]3O[C@@H](CC(=O)NCc4ccc(Cl)c(Cl)c4)CC[C@H]32)cc1,109.1*,.,-0.6,100.9*,-36.1,-1.7,61.6*
